Data on four molecules can be found in ChEMBL document CHEMBL1144723, “Antiproliferative limonoids of a Malleastrum sp. from the Madagascar rainforest” (J Nat Prod, 2008).

What all share (format): functional, cell-based
One assay relates to A2780. Nature of the assay: Antiproliferative activity against human A2780 cells after 96 hrs by CellTiter-Glo luminescent cell viability assay. As to conditions: A2780, 96 h. Background: In ATP-based viability assays light output follows the ATP content of the culture.
A further assay relates to MDA-MB-435. Nature of the assay: Antiproliferative activity against human MDA-MB-435 cells after 96 hrs by CellTiter-Glo luminescent cell viability assay. Particulars: MDA-MB-435, 96 h. Summed up:
(§1)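 Cells were cultured with compound present continuously at 0.3–10000 nM, or without compound, for 96 h. Growth was read by ATP luminescence (CellTiter-Glo). IC50 is the concentration giving 50% growth inhibition versus untreated cells. Vinblastine served as the positive control. Two separate replicate experiments were run.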

The next assay deals with HT-29. Nature of the assay: Antiproliferative activity against human HT29 cells after 96 hrs by CellTiter-Glo luminescent cell viability assay. Particulars: HT-29, 96 h. The method, boiled down: as §1
The nature of assay [1]: Antiproliferative activity against human HS22T1 cells after 96 hrs by CellTiter-Glo luminescent cell viability assay. Particulars: HS22T1, 96 h. The method, boiled down: as §1
A further assay deals with U-937. The assay can be described thus: Antiproliferative activity against human U937 cells after 96 hrs by CellTiter-Glo luminescent cell viability assay. As to conditions: U-937, 96 h. The method, boiled down:
as §1

Turning to `CC(=O)O[C@]12OC[C@@]3(C)C(=O)C=C[C@@](C)([C@@H]13)[C@H]1[C@@H](O)[C@H](OC(=O)C(C)C)[C@@]3(C)[C@H](c4ccoc4)C[C@H]4O[C@]43[C@]1(C)C2=O` [MALLEASTRONE A], the IC50 – broadly, the midpoint of a concentration-inhibition curve – with A2780 was found to be 490 nM; with MDA-MB-435, 410 nM; with HT-29 it was 240 nM; in assay [1], 240 nM; in the assay with U-937, 200 nM.

`CC[C@H](C)C(=O)O[C@H]1[C@H](O)[C@@H]2[C@@]3(C)C=CC(=O)[C@]4(C)CO[C@](OC(C)=O)(C(=O)[C@@]2(C)[C@@]25O[C@@H]2C[C@@H](c2ccoc2)[C@]15C)[C@H]34` [MALLEASTRONE B]: the IC50 is 630 nM with A2780; 340 nM in the assay with MDA-MB-435; 220 nM with HT-29; 230 nM in assay [1]; 190 nM in the assay with U-937.

`CC(=O)O[C@]12OC[C@@]3(C)C(=O)C[C@@H](O)[C@@](C)([C@@H]13)[C@H]1[C@@H](O)[C@H](OC(=O)C(C)C)[C@@]3(C)[C@H](c4ccoc4)C[C@H]4O[C@]43[C@]1(C)C2=O` [MALLEASTRONE C]: the half-maximal inhibitory concentration (IC50) in the assay with A2780 was 18000 nM.

For `CC[C@]1(O)C[C@@H]2CN(CCc3c([nH]c4ccccc34)[C@@](C(=O)OC)(c3cc4c(cc3OC)N(C)[C@H]3[C@@](O)(C(=O)OC)[C@H](OC(C)=O)[C@]5(CC)C=CCN6CC[C@]43[C@@H]65)C2)C1` [VINBLASTINE], the 50% inhibitory concentration (IC50) with MDA-MB-435 came out at 0.27 nM; in the assay with HT-29, 0.53 nM; in assay [1], 1.38 nM; in the assay on U-937 it was 0.49 nM.
